Source: ChEMBL document CHEMBL4184325, “Discovery of 4,7-Diamino-5-(4-phenoxyphenyl)-6-methylene-pyrimido[5,4- b]pyrrolizines as Novel Bruton's Tyrosine Kinase Inhibitors” (J Med Chem, 2018)
pIC50: −log10 of the molar value. Calls of active or inactive are those of the source. No cut-off for these calls is given here.

Assays:
[1] = biological target: Tyrosine-protein kinase BTK (Homo sapiens, UniProt Q06187); test: Inhibition of recombinant human BTK using Poly(Glu, Tyr) 4:1 as substrate after 1 hr by ELISA
Tyrosine-protein kinase BTK, sequence (Q06187 whole entry): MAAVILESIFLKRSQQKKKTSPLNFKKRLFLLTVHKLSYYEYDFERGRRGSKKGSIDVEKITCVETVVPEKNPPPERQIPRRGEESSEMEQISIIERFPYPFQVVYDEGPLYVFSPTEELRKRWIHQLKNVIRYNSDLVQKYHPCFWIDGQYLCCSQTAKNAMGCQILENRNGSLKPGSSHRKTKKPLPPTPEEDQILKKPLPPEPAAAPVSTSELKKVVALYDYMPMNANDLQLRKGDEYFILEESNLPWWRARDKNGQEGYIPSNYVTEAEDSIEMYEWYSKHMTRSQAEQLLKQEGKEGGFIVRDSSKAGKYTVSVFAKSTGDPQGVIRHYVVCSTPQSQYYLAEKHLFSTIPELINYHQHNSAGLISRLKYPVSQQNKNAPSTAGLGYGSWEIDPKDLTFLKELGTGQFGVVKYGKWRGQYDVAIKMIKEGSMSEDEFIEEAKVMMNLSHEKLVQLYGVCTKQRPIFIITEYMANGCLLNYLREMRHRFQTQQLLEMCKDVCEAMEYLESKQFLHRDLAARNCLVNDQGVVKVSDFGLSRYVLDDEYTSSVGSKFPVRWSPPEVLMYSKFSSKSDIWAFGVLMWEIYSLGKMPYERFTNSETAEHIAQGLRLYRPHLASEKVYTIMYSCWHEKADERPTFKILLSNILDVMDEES

Rattus norvegicus [2] = test: Half life in rat at 1 mg/kg, iv; format: ADME, organism-based; conditions: in vivo
Method in brief: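 Rats given 1 mg/kg intravenously; vehicle DMSO, Tween 80, normal saline; values are the average of three determinations.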

[3] = Tmax in rat at 3 mg/kg, po; format: ADME, organism-based; conditions: in vivo
Method in brief: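 Rats were given compound at 1 mg/kg iv or 3 mg/kg po. Vehicle was DMSO, Tween 80 and normal saline. Values are the average of three determinations.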

Rattus norvegicus [4] = test: AUC (0 to infinity) in rat at 3 mg/kg, po; format: ADME, organism-based; set-up: dose 3 mg/kg, time infinity, route oral; conditions: in vivo
Method in brief: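 Rats dosed orally at 3 mg/kg; vehicle DMSO, Tween 80, normal saline; values are the average of three determinations.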

[5] = Drug metabolism in human liver microsomes assessed as (S,E)-N-(4-amino-6-methylene-5-(4-phenoxyphenyl)-7,8-dihydro-6H-pyrimido[5,4-b]pyrrolizin-7-yl)-3-hydroxyacrylamide formation after 3 hrs; format: ADME, microsome
[6] = Drug metabolism in rat liver microsomes assessed as N-((S)-4-amino-6-methylene-5-(4-phenoxyphenyl)-7,8-dihydro-6H-pyrimido[5,4-b]pyrrolizin-7-yl)-2,3-dihydroxypropanamide formation after 3 hrs; format: ADME, microsome
[7] = biological target: Receptor tyrosine-protein kinase erbB-4 (Homo sapiens, UniProt Q15303); test: Inhibition of recombinant human ErbB4 using Poly(Glu, Tyr) 4:1 as substrate after 1 hr by ELISA
Receptor tyrosine-protein kinase erbB-4, sequence (Q15303 whole entry): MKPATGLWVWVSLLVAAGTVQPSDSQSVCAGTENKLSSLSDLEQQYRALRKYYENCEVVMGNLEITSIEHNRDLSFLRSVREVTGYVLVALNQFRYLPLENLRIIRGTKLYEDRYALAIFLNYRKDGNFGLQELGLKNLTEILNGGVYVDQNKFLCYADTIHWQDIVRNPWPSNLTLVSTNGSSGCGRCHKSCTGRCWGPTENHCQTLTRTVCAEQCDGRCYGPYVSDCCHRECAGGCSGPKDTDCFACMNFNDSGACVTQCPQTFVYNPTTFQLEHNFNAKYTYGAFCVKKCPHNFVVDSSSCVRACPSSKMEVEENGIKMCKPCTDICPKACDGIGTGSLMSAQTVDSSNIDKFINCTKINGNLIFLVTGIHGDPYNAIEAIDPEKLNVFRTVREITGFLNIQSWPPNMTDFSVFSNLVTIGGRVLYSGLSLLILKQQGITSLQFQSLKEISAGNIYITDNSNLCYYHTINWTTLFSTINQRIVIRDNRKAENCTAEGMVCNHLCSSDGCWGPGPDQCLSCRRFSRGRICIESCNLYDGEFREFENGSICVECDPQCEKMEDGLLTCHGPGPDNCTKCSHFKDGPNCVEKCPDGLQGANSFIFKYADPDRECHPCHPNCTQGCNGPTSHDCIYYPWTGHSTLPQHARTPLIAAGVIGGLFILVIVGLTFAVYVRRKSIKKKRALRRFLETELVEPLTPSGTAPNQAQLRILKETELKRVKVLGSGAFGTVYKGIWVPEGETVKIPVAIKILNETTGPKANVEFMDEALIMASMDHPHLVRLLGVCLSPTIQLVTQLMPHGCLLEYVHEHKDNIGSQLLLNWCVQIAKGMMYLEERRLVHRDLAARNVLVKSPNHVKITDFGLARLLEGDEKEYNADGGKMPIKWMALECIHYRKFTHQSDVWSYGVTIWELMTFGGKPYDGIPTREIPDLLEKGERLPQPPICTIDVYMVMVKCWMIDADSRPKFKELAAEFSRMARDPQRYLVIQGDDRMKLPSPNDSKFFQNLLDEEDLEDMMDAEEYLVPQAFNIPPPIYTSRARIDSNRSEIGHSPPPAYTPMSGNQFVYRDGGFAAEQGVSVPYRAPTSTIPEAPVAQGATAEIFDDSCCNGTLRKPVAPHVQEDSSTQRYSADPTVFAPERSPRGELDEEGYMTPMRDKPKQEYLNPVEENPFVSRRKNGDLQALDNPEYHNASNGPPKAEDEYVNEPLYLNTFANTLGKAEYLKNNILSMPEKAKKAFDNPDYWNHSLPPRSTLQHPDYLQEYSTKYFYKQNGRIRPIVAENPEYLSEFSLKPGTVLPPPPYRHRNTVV
Method in brief: (§1)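 Kinase activity was measured by ELISA on wells precoated with 20 µg/mL poly(Glu,Tyr) 4:1. Enzyme was incubated with compound in 50 mM HEPES pH 7.4, 20 mM MgCl2, 0.1 mM MnCl2, 0.2 mM Na3VO4, 1 mM DTT with 5 µM ATP at 37 °C for 1 h. Phosphotyrosine was detected with PY99 antibody, HRP secondary and OPD, read at A492. IC50 is the mean of duplicates.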

[8] = biological target: Receptor tyrosine-protein kinase erbB-2 (Homo sapiens, UniProt P04626); test: Inhibition of recombinant human ErbB2 using Poly(Glu, Tyr) 4:1 as substrate after 1 hr by ELISA; method in brief: as §1
Receptor tyrosine-protein kinase erbB-2, sequence (P04626 whole entry): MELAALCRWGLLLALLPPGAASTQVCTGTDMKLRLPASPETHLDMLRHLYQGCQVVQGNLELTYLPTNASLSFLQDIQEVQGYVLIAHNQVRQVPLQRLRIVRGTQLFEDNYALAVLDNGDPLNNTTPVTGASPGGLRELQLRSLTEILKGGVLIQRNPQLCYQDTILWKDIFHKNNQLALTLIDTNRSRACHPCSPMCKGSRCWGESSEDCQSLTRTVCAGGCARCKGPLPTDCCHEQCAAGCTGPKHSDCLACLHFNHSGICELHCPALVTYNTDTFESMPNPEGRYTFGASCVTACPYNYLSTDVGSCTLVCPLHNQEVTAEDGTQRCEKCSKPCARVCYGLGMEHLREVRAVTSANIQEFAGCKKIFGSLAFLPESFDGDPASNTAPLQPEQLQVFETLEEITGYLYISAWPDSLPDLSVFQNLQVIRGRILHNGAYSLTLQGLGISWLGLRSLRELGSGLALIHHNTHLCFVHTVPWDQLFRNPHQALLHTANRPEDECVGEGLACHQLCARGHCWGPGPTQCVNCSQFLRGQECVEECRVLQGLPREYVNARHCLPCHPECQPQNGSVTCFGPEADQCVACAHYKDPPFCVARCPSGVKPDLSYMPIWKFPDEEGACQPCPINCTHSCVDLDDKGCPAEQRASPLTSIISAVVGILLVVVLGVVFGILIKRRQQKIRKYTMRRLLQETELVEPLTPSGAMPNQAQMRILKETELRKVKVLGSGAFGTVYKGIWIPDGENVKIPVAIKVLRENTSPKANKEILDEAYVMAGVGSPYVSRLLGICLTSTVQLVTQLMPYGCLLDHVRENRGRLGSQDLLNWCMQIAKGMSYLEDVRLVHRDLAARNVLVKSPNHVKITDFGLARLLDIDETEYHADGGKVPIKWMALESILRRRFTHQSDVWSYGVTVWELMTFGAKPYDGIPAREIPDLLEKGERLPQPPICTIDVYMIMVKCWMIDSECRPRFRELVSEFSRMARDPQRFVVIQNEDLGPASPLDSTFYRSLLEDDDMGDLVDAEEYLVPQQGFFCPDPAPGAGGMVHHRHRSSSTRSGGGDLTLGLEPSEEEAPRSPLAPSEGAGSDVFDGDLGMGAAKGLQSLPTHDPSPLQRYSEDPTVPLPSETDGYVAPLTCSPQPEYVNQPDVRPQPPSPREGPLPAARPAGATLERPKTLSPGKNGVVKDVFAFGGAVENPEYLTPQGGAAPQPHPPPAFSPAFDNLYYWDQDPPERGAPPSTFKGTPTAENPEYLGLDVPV

[9] = biological target: T1, Receptor-type tyrosine-protein kinase FLT3 (Homo sapiens, UniProt P36888); test: Inhibition of recombinant human FLT3 using Poly(Glu, Tyr) 4:1 as substrate after 1 hr by ELISA; method in brief: as §1
T1 sequence (P36888 whole entry): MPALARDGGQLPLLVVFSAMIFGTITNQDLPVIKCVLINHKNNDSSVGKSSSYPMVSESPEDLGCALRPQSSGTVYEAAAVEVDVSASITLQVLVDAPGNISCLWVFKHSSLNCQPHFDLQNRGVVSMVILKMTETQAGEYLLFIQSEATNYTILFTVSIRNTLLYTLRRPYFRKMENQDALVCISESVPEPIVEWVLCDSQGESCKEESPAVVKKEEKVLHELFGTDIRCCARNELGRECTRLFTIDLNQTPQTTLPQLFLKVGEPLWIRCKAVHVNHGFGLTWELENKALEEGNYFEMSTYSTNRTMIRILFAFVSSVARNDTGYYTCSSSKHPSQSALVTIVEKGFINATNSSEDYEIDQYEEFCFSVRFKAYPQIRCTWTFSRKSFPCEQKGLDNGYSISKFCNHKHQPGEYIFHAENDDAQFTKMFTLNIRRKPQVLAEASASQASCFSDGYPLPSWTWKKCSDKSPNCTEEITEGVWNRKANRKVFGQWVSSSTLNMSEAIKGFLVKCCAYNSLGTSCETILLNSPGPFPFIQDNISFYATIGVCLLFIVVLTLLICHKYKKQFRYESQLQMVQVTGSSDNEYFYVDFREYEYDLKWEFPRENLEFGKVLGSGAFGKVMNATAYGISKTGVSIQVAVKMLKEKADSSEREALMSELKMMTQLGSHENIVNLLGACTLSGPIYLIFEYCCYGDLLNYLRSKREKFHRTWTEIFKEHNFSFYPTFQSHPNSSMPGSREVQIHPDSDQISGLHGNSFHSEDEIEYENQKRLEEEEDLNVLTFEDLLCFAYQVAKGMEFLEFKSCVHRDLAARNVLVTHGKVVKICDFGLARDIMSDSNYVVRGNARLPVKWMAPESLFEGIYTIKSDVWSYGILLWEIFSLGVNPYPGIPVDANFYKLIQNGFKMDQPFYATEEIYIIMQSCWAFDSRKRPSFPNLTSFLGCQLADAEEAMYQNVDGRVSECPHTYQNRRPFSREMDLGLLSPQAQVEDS

TMD8 [10] = test: Cell cycle arrest in human TMD8 cells assessed as accumulation at G1 phase after 48 hrs by propidium iodide staining-based flow cytometric method; format: functional
TMD8 [11] = test: Cell cycle arrest in human TMD8 cells assessed as accumulation at G1 phase at 1 nM after 48 hrs by propidium iodide staining-based flow cytometric method (reference value: 51.33%); format: functional
TMD8 [12] = test: Cell cycle arrest in human TMD8 cells assessed as accumulation at G2 phase at 1 nM after 48 hrs by propidium iodide staining-based flow cytometric method (reference value: 14.53%); format: functional
TMD8 [13] = test: Cell cycle arrest in human TMD8 cells assessed as accumulation at G1 phase at 100 nM after 48 hrs by propidium iodide staining-based flow cytometric method (reference value: 51.33%); format: functional
TMD8 [14] = test: Cell cycle arrest in human TMD8 cells assessed as accumulation at G2 phase at 100 nM after 48 hrs by propidium iodide staining-based flow cytometric method (reference value: 14.53%); format: functional
TMD8 [15] = test: Induction of apoptosis in human TMD8 cells assessed as late apoptotic cells at 100 nM after 72 hrs by Annexin-FITC/propidium iodide staining-based flow cytometric method (reference value: 3.2%); format: functional
TMD8 [16] = test: Induction of apoptosis in human TMD8 cells assessed as late apoptotic cells at 1000 nM after 72 hrs by Annexin-FITC/propidium iodide staining-based flow cytometric method (reference value: 3.2%); format: functional
Mus musculus = test: In vivo inhibition of BTK autophosphorylation at Y223 in human TMD8 cells xenografted in CB17 SCID nude mouse at 15 mg/kg, […] by Western blot method; format: functional, organism-based

- pIC50 [1]: 9.40
- t1/2 (Rattus norvegicus [2]): 34.2 min
- Tmax [3]: 15 min
- AUC (Rattus norvegicus [4]): 211 ng·h/mL
- Drug metabolism [5]: Metabolite_Detected
- Drug metabolism [6]: Metabolite_Detected
- pIC50 [7]: 9.22
- pIC50 [8]: 7.63
- pIC50 [9]: 7.26
SMILES: C=CC(=O)N[C@@H]1Cn2c(c(-c3ccc(Oc4ccccc4)cc3)c3c(N)ncnc32)C1=C
- Activity (TMD8 [10]): Dose-dependent effect
- Activity (TMD8 [11]): 57.41%
- Activity (TMD8 [12]): 17.32%
- Activity (TMD8 [13]): 77.17%
- Activity (TMD8 [14]): 10.04%
- Activity (TMD8 [15]): 14.8%
- Activity (TMD8 [16]): 27.9%
- inhibition (Mus musculus): Active
